A selection: hits, their analogues and other compounds. The true share with any hit is near 3.1%.
NadD inh – inhibitors of S. aureus NadD, primary screen, biochemical, colorimetric, uHTS. Nicotinate-nucleotide adenylyltransferase NadD (Staphylococcus aureus N315). purified NadD enzyme, colorimetric absorbance read-out. inhibition, % at 20 µM. 360,000 compounds, 0.78% hits. AID 602399, 2012; in the data active means inhibition above about 26%
CTSL1 counter – Fasciola hepatica cathepsin L1 inhibitors, primary screen, counter-screen for PFM18AAP inhibitor project, biochemical, QFRET, fluorogenic peptide substrate | recombinant F. hepatica cathepsin L1, Z-Leu-Arg-MCA fluorescence | inhibition, % at 5.96 µM | 300,000 compounds, 0.49% hits;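 active means inhibition above the mean of all tested compounds plus 3 SD, set per screening campaign, cut at about 17% in these data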;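 further: 0% = plate median of test compound wells and 100% = 1 µM Z-Phe-Ala-diazomethylketone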
core dimer inh – inhibitors of HCV core protein dimerization, primary screen, biochemical, TR-FRET, high-throughput | TR-FRET GST/Flag-core106 dimerization, 1536-well | inhibition, % at 5 µM | 300,000 compounds, 0.33% hits;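 active means inhibition above the mean of all tested compounds plus 3 SD, set per screening campaign, cut at about 45% in these data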
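Assay system: tagged HCV core106 pair (GST and Flag); medium: KF-containing HEPES buffer, pH 7.45, DTT, CHAPS, BSA; also added: Eu donor and XL665 acceptor anti-tag antibodies; dosing: 5 µM single dose; timing: compound-protein-antibody incubation 4 h at 22.5 °C; signal: TR-FRET 671 and 617 nm emission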
PP1 inh – PP1-alpha phosphatase inhibitors, primary screen, counter-screen for PP5 inhibitor project, biochemical, fluorescence, OMFP substrate, single point. inhibition, % at 6.7 µM. AID 2235, 2010. Serine/threonine-protein phosphatase PP1-alpha catalytic subunit (Homo sapiens), P62136. purified PP1alpha. 320,000 compounds, 0.9% hits;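 active means inhibition above the mean inhibition of all tested compounds plus 3 SD, computed separately for each screening campaign, cut at about 15% in these data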
PP5 inh – PP5 phosphatase inhibitors, primary screen, biochemical, fluorescence; Serine/threonine-protein phosphatase 5 (Homo sapiens), P53041; purified PP5c, OMFP substrate fluorescence; inhibition, % at 6.7 µM; 320,000 compounds, 0.18% hits; AID 1987, 2009;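 active means inhibition above the campaign's mean inhibition across all tested compounds plus 3 SD, cut at about 9.5% in these data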;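 further: 0% = DMSO only and 100% = 100 µM cantharidin control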
Target sequence (P53041 whole entry, looked up): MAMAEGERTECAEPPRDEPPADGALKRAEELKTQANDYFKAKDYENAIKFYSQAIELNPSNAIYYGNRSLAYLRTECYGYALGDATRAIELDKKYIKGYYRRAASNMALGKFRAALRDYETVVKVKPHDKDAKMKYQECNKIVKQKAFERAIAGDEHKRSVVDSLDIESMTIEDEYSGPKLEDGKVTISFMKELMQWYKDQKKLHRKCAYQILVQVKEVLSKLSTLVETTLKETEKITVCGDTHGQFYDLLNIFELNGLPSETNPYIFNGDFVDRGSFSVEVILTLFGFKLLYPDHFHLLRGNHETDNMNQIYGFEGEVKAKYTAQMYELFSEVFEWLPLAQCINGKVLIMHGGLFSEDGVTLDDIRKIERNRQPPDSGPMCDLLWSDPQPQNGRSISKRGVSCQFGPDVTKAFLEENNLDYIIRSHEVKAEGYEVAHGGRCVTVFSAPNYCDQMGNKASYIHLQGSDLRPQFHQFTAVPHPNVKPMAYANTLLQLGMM
Myeloid diff 2 – induction of myeloid progenitor differentiation, primary screen, cell-based, flow cytometry, MLPCN library; ER-HoxA9 myeloid progenitors, lysozyme-GFP differentiation; calls only at 10 µM; 360,000 compounds, 1% hits;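 active means normalized GFP-positive differentiation at or above the plate's own cutoff, the solvent-only control mean plus 3 SD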;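 further: cells exposed to compound for four days before flow analysis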
PP5 inh confirm – PP5 phosphatase inhibitors, confirmation, biochemical, fluorescence, human. shares compounds with PP5 inh. Purified PP5, fluorogenic phosphatase substrate. inhibition, % at 6.7 µM. 460 compounds, 22% hits. AID 2331, 2010; in the data active means inhibition above about 9.5%
PP1 counter 3x – PP1 phosphatase inhibitors, counter-screen for PP5 inhibitor project, biochemical, fluorescence, triplicate. 460 compounds, 4% hits. PP1 enzyme, fluorescent phosphatase substrate. AID 2355, 2010. shares compounds with PP5 inh. inhibition, % at 6.7 µM; in the data active means inhibition above about 16%
* = called active by the depositor; i = inactive; ? = inconclusive; . = no result given.

SMILES | NadD inh | CTSL1 counter | core dimer inh | PP1 inh | PP5 inh | Myeloid diff 2 | PP5 inh confirm | PP1 counter 3x
CC1=C(C(=O)Nc2cc(-c3cccc(F)c3)[nH]n2)C2(CCCCC2)OC1=O | -1 | -1 | 13 | 4 | 10* | i | 15* | 5
COc1ccc(C2=NCN(c3ccc(C)cc3)C(=S)N2)cc1 | 1 | 7 | 1 | -2 | 11* | i | -2 | -2
Cc1cn(CC(=O)N(C)Cc2ccco2)c(=O)[nH]c1=O | -1 | . | . | . | . | i | . | .
COc1ccc(/C=C/C(=O)c2c(C)nc3ccccn23)cc1 | 6 | 0 | 3 | -6 | -1 | i | . | .
Cc1ncnc(N)c1CCCNc1ccccc1 | 4 | . | . | . | . | i | . | .
CCOC(=O)NC(NC(=S)Nc1ccccc1[N+](=O)[O-])C(Cl)(Cl)Cl (stereo not given) | 6 | 4 | -2 | -5 | 11* | i | -6 | -4
CCCCCC(=O)N1C[C@@H](O)[C@H](n2cc(COC(=O)c3ccccc3)nn2)C[C@@H]1c1ccccc1 | 0 | . | . | . | . | i | . | .
CC(C)(C)OC(=O)NCCCC[C@H](NC(=O)c1nc[nH]c1C(=O)N[C@@H](CCCCNC(=O)OC(C)(C)C)C(=O)OC(C)(C)C)C(=O)OC(C)(C)C | 12 | 8 | 6 | 11 | 16* | ? | 11* | 12
O=C1CC(c2ccc(O)cc2)Oc2cc(O)cc(O)c21 (stereo not given) | 6 | -5 | -7 | -1 | 1 | i | . | .
CC(C)(C)OC(=O)N[C@@H](COCc1ccccc1)C(=O)N[C@@H](CO)[C@H](O)[C@@H]1C[C@@H]1C(=O)NC1CCCCC1 | -5 | 3 | 4 | -1 | 1 | i | . | .
CC(=O)Nc1ccc(C(=O)Nc2nc(-c3ccccn3)cs2)cc1 | 6 | -6 | 16 | 4 | -5 | i | . | .
CCC(CC)C(=O)Nc1cccc(C(=O)Nc2ccc(OC)cc2[N+](=O)[O-])c1 | 9 | -3 | -2 | -4 | 10* | i | -4 | -4
O=C(Nc1ccc2c(c1)OCO2)c1ccc2sc([C@H]3C[C@H](O)[C@@H](CO)O3)nc2c1 | 1 | . | . | . | . | i | . | .
COc1cccc(OCCOc2ccc(/C=C3\C(=N)N4N=C(S(C)(=O)=O)SC4=NC3=O)cc2OC)c1 | 29 | . | . | . | . | i | . | .
COC(=O)c1sccc1NC(=O)c1ccc(C)cc1 | -10 | 2 | -53 | 0 | 1 | i | . | .
CC(C)(C)OC(=O)[C@H](Cc1ccccc1)NC(=O)c1nc[nH]c1C(=O)NC1CCN(C(=O)OC(C)(C)C)CC1 | 9 | 9 | -3 | 9 | 10* | i | 10* | 10
O=C(Nc1nc2ccc(Cl)cc2s1)c1ccco1 | -9 | 2 | -1 | 2 | -2 | i | . | .
CCOc1ccccc1-c1noc(CCC(=O)Nc2cccnc2)n1 | -6 | -1 | -2 | 1 | 0 | . | . | .
O=C1c2ccccc2C(c2nnnn2Cc2ccccc2)N1CCc1ccc(O)cc1 (stereo not given) | -4 | . | . | . | . | i | . | .
CC(C)C[C@H](NC(=O)c1nc[nH]c1C(=O)N[C@@H](CCCCNC(=O)OC(C)(C)C)C(=O)OC(C)(C)C)C(=O)OCc1ccccc1 | 8 | 11 | -13 | 13 | 11* | i | 8 | 9
O=C(NCCN1CCOCC1)c1ccccc1OCc1ccccc1 | -4 | . | . | . | . | i | . | .
CC(=O)C(C(C)=O)C1(O)C(=O)c2ccccc2C1=O | 5 | 58* | -27 | 3 | 14* | i | 38* | 3
CC(C)c1ccc(C(O)P(=O)(OCc2ccccc2)c2ccc(N(C)C)cc2)cc1 (stereo not given) | -9 | 1 | -1 | 3 | 9.7* | i | 5 | 6
COc1ccc(Br)c(C(=O)Nc2ccc(F)cc2)c1 | -7 | 6 | 2 | 5 | 16* | i | -3 | -4
Cc1ccc(C)c(N2CCN(C(=O)Cc3ccc(-n4c(=O)[nH]c5ccsc5c4=O)cc3)CC2)c1 | 16 | -1 | 15 | -4 | 13* | i | -4 | -4
SMILES | NadD inh | CTSL1 counter | core dimer inh | PP1 inh | PP5 inh | Myeloid diff 2 | PP5 inh confirm | PP1 counter 3x
Cn1c2ccccc2c(=O)n2c(=O)c3ccccc3cc12 | . | 107* | 21 | 0 | 11* | . | 29* | -4
CCC(CC)C(=O)Nc1cccc(C(=O)Nc2ccc(S(=O)(=O)Nc3ccc(C)cc3)cc2)c1 | 24 | 1 | 11 | 8 | 10* | i | 4 | 2
C=C(C)c1cccc(C(C)(C)NC(=O)N2CCN(C(=O)OCC)CC2)c1 | 3 | . | . | . | . | i | . | .
COC(=O)c1c(NC(=O)COC(=O)c2ccccc2O)sc2c1CCCCC2 | 2 | -2 | 0 | -6 | 2 | i | . | .
CC(C)C(=O)Nc1cccc(C(=O)Nc2ccccc2C(=O)O)c1 | -5 | 1 | 0 | -7 | 10* | i | -6 | -5
CCOc1ccc(NC(=S)Nc2ccc3nsnc3c2)cc1 | -3 | 110* | -49 | 11 | 12* | ? | 49* | 3
CC1=CC2C(C3C=CC2(C)C(=O)C3(C)O)C(C)(O)C1=O (stereo not given) | -3 | . | . | . | . | i | . | .
O=c1[nH]c(Nc2ccccc2)cc2ccccc12 | -2 | 105* | 34 | -1 | 11* | i | 34* | 0
Cc1cc(=O)n2[nH]c(=O)c(N=Nc3ccccc3)c2[nH]1 | 2 | 6 | -20 | 2 | 2 | i | . | .
NC1=NC2OC(CO)C(O)C2O1 (stereo not given) | -3 | . | . | . | . | i | . | .
CC(C)C[C@H]1CNC(=O)C(=O)N1CC1CCN(CCc2ccc(-c3ccccc3)cc2)CC1 | 3 | . | . | . | . | i | . | .
Cc1ccccc1CSc1nnc(-c2ccccn2)n1C | 7 | -1 | 3 | 1 | 23* | i | -3 | -1
COc1cccc(-c2cc(C(=O)Nc3cnn(Cc4ccc(F)cc4)c3)no2)c1 | 0 | -3 | 1 | -3 | 14* | i | 0 | -4
CCCN1CCN(CCCNC(=O)C2CCN(c3nnc(-n4cccc4)s3)CC2)CC1 | 3 | 2 | 0 | 0 | 1 | i | . | .
